Values after ≈ are worked out from the molar mass of the structure shown. Active and inactive are the calls of the source. The rule behind the calls is not given here.
Assays:
[1] = tested on: Rattus norvegicus; experiment: Antiinflammatory activity in Sprague-Dawley rat assessed as inhibition of carrageenan-induced paw edema at 50 to 70 mg/kg, sc administered 1 hr before carrageenan challenge measured after 4 hrs relative to control; conditions: dose mg/kg 50-70; route subcutaneous
[2] = tested on: Rattus norvegicus; experiment: Antiinflammatory activity in Sprague-Dawley rat assessed as inhibition of carrageenan-induced paw edema at 50 to 70 mg/kg, sc administered 1 hr before carrageenan challenge measured after 3 hrs relative to control; conditions: dose mg/kg 50-70; route subcutaneous
[3] = tested on: Rattus norvegicus; experiment: Antiinflammatory activity in Sprague-Dawley rat assessed as inhibition of carrageenan-induced paw edema at 50 to 70 mg/kg, sc administered 1 hr before carrageenan challenge measured after 1 hr relative to control; format: functional; conditions: dose mg/kg 50-70; route subcutaneous
Summary of the method: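 One hour later, baseline right hind paw volume was taken, then 0.05 mL of 1% carrageenan in sterile pyrogen-free 0.9% NaCl was injected into the plantar aponeurosis. Paw volume was read by water plethysmometer at 1, 2, 3 and 4 h. % inhibition = (1 − Rt/Rc) × 100 against carrageenan-only controls (n=5).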

[4] = tested on: Rattus norvegicus; experiment: Antiinflammatory activity in Sprague-Dawley rat assessed as inhibition of carrageenan-induced paw edema at 50 to 70 mg/kg, sc administered 1 hr before carrageenan challenge measured after 2 hrs relative to control; conditions: dose mg/kg 50-70; route subcutaneous
[5] = tested on: Pseudomonas aeruginosa; experiment: Antimicrobial activity against Pseudomonas aeruginosa ATCC […] after 24 hrs by microdilution assay; format: functional
Summary of the method: (§1)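 MIC by micro-dilution per NCCLS 1997. Bacteria were subcultured overnight on Mueller-Hinton agar at 37 °C and passaged at least twice. Compounds were serially two-fold diluted in DMSO (1024 down to 16 stock levels) and mixed with sterile nutrient agar, then inoculum was added to the wells. MIC is the lowest concentration giving complete inhibition of macroscopic growth. Controls were DMSO, organism alone and medium alone.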

[6] = tested on: Pseudomonas aeruginosa; experiment: Antimicrobial activity against Pseudomonas aeruginosa ATCC […] at 25 ug/disk by disk diffusion method; format: functional; conditions: read-out: DIZ
Summary of the method: (§2)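 Disc diffusion sensitivity test as per Bauer et al. Bacteria were subcultured on Mueller-Hinton agar overnight at 37 °C; Candida on SDA at 35 °C for 24-48 h, each passaged at least twice. DMSO served as solvent control; amoxicillin and fluconazole were references. Read-out was the inhibition zone.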

[7] = tested on: Candida albicans; experiment: Antimicrobial activity against Candida albicans ATCC 10231 at 25 ug/disk by disk diffusion method; format: functional, organism-based
Summary of the method: as §2

[8] = tested on: Bacillus subtilis; experiment: Antimicrobial activity against Bacillus subtilis ATCC 6633 after 24 hrs by microdilution assay; format: functional; conditions: ATCC 6633, 24 h
Summary of the method: as §1

[9] = tested on: Staphylococcus aureus; experiment: Antimicrobial activity against Staphylococcus aureus ATCC 29213 after 24 hrs by microdilution assay; format: functional; conditions: ATCC 29213, 24 h
Summary of the method: (§3)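 MIC by microdilution following NCCLS 1997 guidelines. Compounds were serially two-fold diluted in DMSO from 1024 down to […], mixed with sterile nutrient agar, and inoculum was added to each well. MIC was read as the lowest concentration giving complete absence of macroscopic growth. Controls were DMSO, organism alone and medium alone. Bacteria were precultured on MHA at 37 °C overnight; Candida on SDA at 35 °C.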

[10] = tested on: Escherichia coli; experiment: Antimicrobial activity against Escherichia coli ATCC 25922 after 24 hrs by microdilution assay; format: functional; conditions: ATCC 25922, 24 h
Summary of the method: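 MIC by microdilution following NCCLS 1997 guidelines. Bacteria were subcultured on Mueller-Hinton agar overnight at 37 °C and passaged at least twice. Compounds were serially two-fold diluted in DMSO (1024 down to 16), mixed with nutrient agar, and inoculated. MIC was the lowest concentration with no macroscopic growth. DMSO, organism-only and medium-only controls were included, with amoxicillin as reference.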

[11] = tested on: Bacillus subtilis; experiment: Antimicrobial activity against Bacillus subtilis ATCC 6633 at 25 ug/disk by disk diffusion method; format: functional; conditions: read-out: DIZ
Summary of the method: as §2

[12] = tested on: Mycolicibacterium phlei; experiment: Antimicrobial activity against Mycobacterium phlei ATCC 10142 at 25 ug/disk by disk diffusion method; format: functional, organism-based
Summary of the method: as §2

[13] = tested on: Staphylococcus aureus; experiment: Antimicrobial activity against Staphylococcus aureus ATCC 29213 at 25 ug/disk by disk diffusion method; format: functional; conditions: read-out: DIZ
Summary of the method: as §2

[14] = tested on: Escherichia coli; experiment: Antimicrobial activity against Escherichia coli ATCC 25922 at 25 ug/disk by disk diffusion method; format: functional; conditions: read-out: DIZ
Summary of the method: as §2

[15] = tested on: Bacillus subtilis; experiment: Antimicrobial activity against Bacillus subtilis ATCC 6633 at 4 ug/disk by disk diffusion method; format: functional, organism-based
[16] = tested on: Escherichia coli; experiment: Antimicrobial activity against Escherichia coli ATCC 25922 at 4 ug/disk by disk diffusion method; format: functional, organism-based
[17] = tested on: Candida albicans; experiment: Antimicrobial activity against Candida albicans ATCC 10231 after 48 hrs by microdilution assay; format: functional; conditions: ATCC 10231, 48 h
Summary of the method: as §3

[18] = tested on: Mycolicibacterium phlei; experiment: Antimicrobial activity against Mycobacterium phlei ATCC 10142 at 4 ug/disk by disk diffusion method; format: functional, organism-based
[19] = tested on: Staphylococcus aureus; experiment: Antimicrobial activity against Staphylococcus aureus ATCC 29213 at 4 ug/disk by disk diffusion method; format: functional, organism-based
[20] = tested on: Candida albicans; experiment: Antimicrobial activity against Candida albicans ATCC 10231 at 4 ug/disk by disk diffusion method; format: functional; conditions: read-out: DIZ
[21] = tested on: Pseudomonas aeruginosa; experiment: Antimicrobial activity against Pseudomonas aeruginosa ATCC […] at 4 ug/disk by disk diffusion method; format: functional, organism-based
[22] = tested on: Staphylococcus aureus; experiment: Antimicrobial activity against Staphylococcus aureus ATCC 29213 at 20 ug/disk by disk diffusion method; format: functional, organism-based
Summary of the method: as §2

[23] = tested on: Candida albicans; experiment: Antimicrobial activity against Candida albicans ATCC 10231 at 20 ug/disk by disk diffusion method; format: functional, organism-based
Summary of the method: as §2

[24] = tested on: Bacillus subtilis; experiment: Antimicrobial activity against Bacillus subtilis ATCC 6633 at 20 ug/disk by disk diffusion method; format: functional; conditions: read-out: DIZ
Summary of the method: as §2

[25] = tested on: Pseudomonas aeruginosa; experiment: Antimicrobial activity against Pseudomonas aeruginosa ATCC […] at 20 ug/disk by disk diffusion method; format: functional, organism-based
Summary of the method: as §2

[26] = tested on: Mycolicibacterium phlei; experiment: Antimicrobial activity against Mycobacterium phlei ATCC 10142 at 20 ug/disk by disk diffusion method; format: functional, organism-based
Summary of the method: as §2

[27] = tested on: Escherichia coli; experiment: Antimicrobial activity against Escherichia coli ATCC 25922 at 20 ug/disk by disk diffusion method; format: functional, organism-based
Summary of the method: as §2

Row | SMILES | inhibition (INH) [1] [%] | inhibition (INH) [2] [%] | inhibition (INH) [3] [%] | inhibition (INH) [4] [%] | also measured
1 | N=c1c2c(-c3ccccc3)cn(-c3ccc(Cl)c(Cl)c3)c2[nH]c(=S)n1-c1ccccc1 | 68.57 | 76.83 | 42 | 48.07 | –
2 | CC1(C)S[C@@H]2[C@H](NC(=O)[C@H](N)c3ccc(O)cc3)C(=O)N2[C@H]1C(=O)O [AMOXICILLIN] | – | – | – | – | MIC [5]: 64 µg/mL (≈ 175 µM); zone of inhibition at 25 µg/disc [6]: 12 mm; diameter of the inhibition zone (DIZ) [7]: inactive; MIC [8]: 64 µg/mL (≈ 175 µM); MIC [9]: 16 µg/mL (≈ 43.8 µM); MIC [10]: 256 µg/mL (≈ 701 µM); zone of inhibition at 25 µg/disc [11]: 12 mm; diameter of the inhibition zone (DIZ) [12]: inactive; zone of inhibition at 25 µg/disc [13]: 13 mm; zone of inhibition at 25 µg/disc [14]: 13 mm
3 | S=c1[nH]c(=S)c2c(-c3ccccc3)c(-c3ccccc3)n(Cc3ccccc3)c2[nH]1 | 27.61 | 13.23 | 2.608 | 5.38 | MIC [8]: 512 µg/mL (≈ 1200 µM)
4 | N#Cc1c(-c2ccccc2)c(-c2ccccc2)n(Cc2ccccc2)c1N | 23.8 | 12.59 | 3.04 | 4.23 | –
5 | Cc1c(-n2c(-c3ccccc3)c(-c3ccccc3)c3c(N)nc(=S)[nH]c32)n(C)n(-c2ccccc2)c1=O | 64.28 | 73.34 | 0 | 0 | –
6 | Nc1nc(=S)[nH]c2c1c(-c1ccccc1)c(-c1ccccc1)n2Cc1ccccc1 | 24.76 | 13.97 | 1.73 | 3.84 | MIC [8]: 512 µg/mL (≈ 1250 µM); MIC [9]: 256 µg/mL (≈ 627 µM)
7 | Cc1c(-n2c(-c3ccccc3)c(-c3ccccc3)c3c(=S)n4c(=O)/c(=C/c5ccccc5)sc4nc32)n(C)n(-c2ccccc2)c1=O | – | – | 1.74 | – | –
8 | S=c1[nH]c(=S)c2c(-c3ccccc3)cn(-c3ccc(Cl)c(Cl)c3)c2[nH]1 | 26 | 12.53 | 1.73 | 4.48 | –
9 | N#Cc1c(-c2ccccc2)cn(-c2ccc(Cl)c(Cl)c2)c1N | 19.04 | 13.88 | 2.17 | 12.3 | –
10 | Cc1c(-n2c(-c3ccccc3)c(-c3ccccc3)c3c(=S)[nH]c(=S)[nH]c32)n(C)n(-c2ccccc2)c1=O | 28.8 | 14.1 | 0 | 3.94 | –
11 | CC(C)Cc1ccc(C(C)C(=O)O)cc1 (stereo not drawn) [IBUPROFEN] | 69.52 | 60.66 | 6.08 | 45 | –
12 | Cc1c(-n2c(-c3ccccc3)c(-c3ccccc3)c3c(=N)n(-c4ccccc4)c(=S)[nH]c32)n(C)n(-c2ccccc2)c1=O | – | – | 1.98 | – | –
13 | Nc1nc(=S)[nH]c2c1c(-c1ccccc1)cn2-c1ccc(Cl)c(Cl)c1 | 76.82 | 95.95 | 6.08 | 95.38 | –
14 | OC(Cn1cncn1)(Cn1cncn1)c1ccc(F)cc1F [FLUCONAZOLE] | – | – | – | – | diameter of the inhibition zone (DIZ) [15]: inactive; diameter of the inhibition zone (DIZ) [16]: inactive; MIC [17]: 512 µg/mL (≈ 1670 µM); diameter of the inhibition zone (DIZ) [18]: inactive; diameter of the inhibition zone (DIZ) [19]: inactive; zone of inhibition at 4 µg/disc [20]: 20 mm; diameter of the inhibition zone (DIZ) [21]: inactive
15 | O=c1/c(=C/c2ccccc2)sc2nc3c(c(-c4ccccc4)c(-c4ccccc4)n3Cc3ccccc3)c(=S)n12 | – | – | 3.498 | – | –
16 | Cc1c(-n2c(N)c(C#N)c(-c3ccccc3)c2-c2ccccc2)n(C)n(-c2ccccc2)c1=O | 64.68 | 62.62 | 9.5 | 36.53 | diameter of the inhibition zone (DIZ) [22]: inactive; diameter of the inhibition zone (DIZ) [23]: inactive; zone of inhibition at 20 µg/disc [24]: 10 mm; diameter of the inhibition zone (DIZ) [25]: inactive; MIC [8]: 512 µg/mL (≈ 1150 µM); diameter of the inhibition zone (DIZ) [26]: inactive; diameter of the inhibition zone (DIZ) [27]: inactive
17 | O=c1/c(=C/c2ccccc2)sc2nc3c(c(-c4ccccc4)cn3-c3ccc(Cl)c(Cl)c3)c(=S)n12 | – | – | 0 | – | –
18 | NNc1nc(N)c2c(-c3ccccc3)cn(-c3ccc(Cl)c(Cl)c3)c2n1 | 67.43 | 95.58 | 14.78 | 30 | –
19 | NNc1nc(N)c2c(-c3ccccc3)c(-c3ccccc3)n(Cc3ccccc3)c2n1 | 79.04 | 73.9 | 10.43 | 61.15 | –
